Assay results as given in publication PMC10825487 (Heliyon, 2024).

Molecular target: DENV2 NS2B-NS3 protease (Dengue virus type 2, UniProt P29990)
Assay: DENV2 NS2B-NS3 protease inhibition assay
Format: biochemical
Settings: for IC50: IC50 (Table 3), in vitro inhibition of DENV2 NS2B-NS3 protease, two decimals; for fold decrease of inhibitory activity: based on IC50, compared to 3e
Procedure, shortened: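 Recombinant DENV-2 NS2B-NS3 protease (pQE-30, E. coli XL1-Blue MRF', IPTG-induced, Ni-NTA-purified) at 3.5 µM in 200 mM Tris-HCl pH 8.5. Preincubated with test compound (700 µM screen; 5.5–700.0 µM for IC50) for 10 min at 37 °C. Then 150 µM Boc-Gly-Arg-Arg-MCA added, 1 h at 37 °C. AMC read at ex 365/em 410 nm. % inhibition relative to enzyme+substrate control, buffer blank subtracted. n = 3; IC50 by nonlinear regression.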

Sequence of DENV2 NS2B-NS3 protease (P29990 1346-1475): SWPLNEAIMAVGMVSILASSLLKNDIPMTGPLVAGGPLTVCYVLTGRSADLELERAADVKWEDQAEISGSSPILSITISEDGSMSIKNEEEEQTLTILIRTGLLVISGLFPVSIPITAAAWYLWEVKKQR
Sequence of DENV2 NS2B-NS3 protease (P29990 1476-1653): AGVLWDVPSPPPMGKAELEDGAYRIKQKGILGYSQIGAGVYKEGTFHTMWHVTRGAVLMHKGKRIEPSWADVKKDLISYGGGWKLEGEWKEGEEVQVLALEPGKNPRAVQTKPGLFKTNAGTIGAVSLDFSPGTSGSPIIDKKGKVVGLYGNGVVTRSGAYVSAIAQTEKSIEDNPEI

Compound	inhibition at 700 µM	fold decrease of inhibition (based on IC50, compared to 3k)	IC50	fold decrease of inhibitory activity
Oc1c(Br)cccc1-c1nc2cc3nc4ccccc4nc3cc2[nH]1 [Compound 3f, 2-(3-bromo-2-hydroxyphenyl)-1H-imidazo [4,5-b]phenazine]	70.8 ± 1.46%	–	–	–
Oc1ccccc1-c1nc2cc3nc4ccccc4nc3cc2[nH]1 [Compound 3b, 2-(2-hydroxyphenyl)-1H-imidazo [4,5-b]phenazine]	46.6 ± 1.68%	–	–	–
Fc1ccc(-c2nc3cc4nc5ccccc5nc4cc3[nH]2)cc1 [Compound 3m, 2-(4-fluorophenyl)-1H-imidazo [4,5-b]phenazine]	84.8 ± 0.89%	2.2 fold	–	–
Oc1ccc(-c2nc3cc4nc5ccccc5nc4cc3[nH]2)c(O)c1 [Compound 3h, 2-(2,4-dihydroxyphenyl)-1H-imidazo [4,5-b]phenazine]	84.7 ± 1.26%	–	–	–
FC(F)(F)Oc1ccc(-c2nc3cc4nc5ccccc5nc4cc3[nH]2)cc1 [Compound 3k, 2-(4-(trifluoromethoxy)phenyl)-1H-imidazo [4,5-b]phenazine]	63.3 ± 2.8%	–	71.9 µM	–
COc1ccc(-c2nc3cc4nc5ccccc5nc4cc3[nH]2)cc1OC [Compound 3c, 2-(3,4-dimethoxyphenyl)-1H-imidazo [4,5-b]phenazine]	55.31 ± 0.39%	–	–	–
Oc1ccc(-c2nc3cc4nc5ccccc5nc4cc3[nH]2)cc1 [Compound 3j, 2-(4-hydroxyphenyl)-1H-imidazo [4,5-b]phenazine]	60.3 ± 2.27%	–	–	3 fold
COc1ccc(-c2nc3cc4nc5ccccc5nc4cc3[nH]2)cc1[N+](=O)[O-] [Compound 3a, 2-(4-methoxy-3-nitrophenyl)-1H-imidazo [4,5-b]phenazine]	83.5 ± 1.96%	–	–	1 fold
COc1cc([N+](=O)[O-])ccc1-c1nc2cc3nc4ccccc4nc3cc2[nH]1 [Compound 3d, 2-(2-methoxy-4-nitrophenyl)-1H-imidazo [4,5-b]phenazine]	83.9 ± 1.67%	–	–	1.4 fold
CC(C)c1ccc(-c2nc3cc4nc5ccccc5nc4cc3[nH]2)cc1 [Compound 3i, 2-(4-isopropylphenyl)-1H-imidazo [4,5-b]phenazine]	75.68 ± 0.26%	–	–	–
O=c1c(O)c(-c2ccc(O)c(O)c2)oc2cc(O)cc(O)c12 [Quercetin, reference compound]	90.27 ± 0.49%	–	105 µM	–
O=[N+]([O-])c1ccc(-c2nc3cc4nc5ccccc5nc4cc3[nH]2)cc1O [Compound 3e, 2-(3-hydroxy-4-nitrophenyl)-1H-imidazo [4,5-b]phenazine]	95.5 ± 1.75%	–	54.8 µM	–
Fc1ccccc1-c1nc2cc3nc4ccccc4nc3cc2[nH]1 [Compound 3l, 2-(2-fluorophenyl)-1H-imidazo [4,5-b]phenazine]	78.23 ± 0.03%	–	–	–
COc1cc(-c2nc3cc4nc5ccccc5nc4cc3[nH]2)cc(OC)c1OC [Compound 3g, 2-(3,4,5-trimethoxyphenyl)-1H-imidazo [4,5-b]phenazine]	53.3 ± 2.76%	–	–	–
